Data reported in PMC10256642 (Clinical Pharmacokinetics, 2023).
“Also recorded” adds a separate entry of the source. Where two headings read alike, the source gives them in different places.

What was measured:
[1] = severe renally impaired and ESRD subjects; cited from earlier work
[2] = in vitro studies; cited from earlier work
[3] = assay type: in vivo, human; settings: 100 µg s.c. single dose
Outline: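 Adults aged 18–85 (BMI 17–40 kg/m2) were grouped by Cockcroft–Gault CrCl and given a single subcutaneous 100 µg dose of test compound. Fasting ran from ≥8 h before to 4 h after dosing, with no fluids 1 h before to 2 h after. Adverse events, vitals, ECG, telemetry and laboratory tests were monitored inpatient for 72 h, then outpatient at days 7±1 and 28±2. TEAEs were coded by MedDRA 21.0, counting each once at highest severity.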

[4] = Immunogenicity: antidrug antibodies; assay type: in vivo, human; settings: 100 µg s.c. single dose; baseline, 7 and 28 days after treatment
Outline: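 Open-label single subcutaneous dose of test compound (100 µg, lower abdomen, fasted) in adults with normal or impaired renal function. Antidrug antibody titers were measured at baseline, 7 and 28 days post-dose, or at early discontinuation. Cross-reactivity to GLP-1 and glucagon was also recorded. Treatment-emergent incidence is treatment-induced plus treatment-boosted ADA. Analysed in all treated participants with ADA readings.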

[5] = cited from earlier work
[6] = 5–300 µg dose range; previously demonstrated, no reference given; cited from earlier work

Q: Which “Tolerability and PK in severe renal impairment and ESRD” value [1] does the source give for “exenatide: GLP-1 receptor agonist exenatide (exendin-4)” here?
A: Its value is “poor tolerability and significant changes in PK”.

Q: What about the “Primary cleavage sites (metabolized specifically in the kidney)” value [2] of the same compound?
A: The value was “after amino acids (AA)-21 and -22”.

Q: With CCCCCCCCCCCCCCCC(=O)N[C@@H](CCC(=O)NCCCC[C@H](NC(=O)[C@H](CC(=O)O)NC(=O)[C@H](CO)NC(=O)[C@@H](NC(=O)[C@H](Cc1ccccc1)NC(=O)[C@@H](NC(=O)CNC(=O)[C@H](CCC(N)=O)NC(=O)[C@H](CO)NC(=O)[C@@H](N)Cc1c[nH]cn1)[C@@H](C)O)[C@@H](C)O)C(=O)N[C@@H](CO)C(=O)N[C@@H](CCC(=O)O)C(=O)N[C@@H](Cc1ccc(O)cc1)C(=O)N[C@@H](CC(C)C)C(=O)N[C@@H](CC(=O)O)C(=O)N[C@@H](CO)C(=O)N[C@@H](CCC(=O)O)C(=O)N[C@@H](CCCNC(=N)N)C(=O)N[C@@H](C)C(=O)N[C@@H](CCCNC(=N)N)C(=O)N[C@@H](CC(=O)O)C(=O)N[C@@H](Cc1ccccc1)C(=O)N[C@H](C(=O)N[C@@H](C)C(=O)N[C@@H](Cc1c[nH]c2ccccc12)C(=O)N[C@@H](CC(C)C)C(=O)N[C@@H](CCC(=O)O)C(=O)N[C@@H](C)C(=O)NCC(=O)NCC(=O)O)C(C)C)C(=O)O [cotadutide] as the compound, how does the Incidence of headache ([3]; 10 of 37 individuals) read?
A: Its Incidence of headache is 27.0%.

Q: And the Incidence of nausea ([3]; 12 of 37 individuals)?
A: The Incidence of nausea was 32.4%.

Q: And the Incidence of vomiting ([3]; 13 of 37 individuals)?
A: Its Incidence of vomiting is 35.1%.

Q: What about the “Severity of TEAEs” value ([3]; all groups) of the same compound?
A: The value was “mostly mild to moderate in severity”.

Q: And the “Incidence of TEAE” value ([3]; all patients, 22 of 37)?
A: The value was 59.5%.

Q: And the “Incidence of TEAE” value ([3]; lower moderate renal impairment group, 8 of 11 patients)?
A: The value was 72.7%.

Q: What about the Incidence of nausea ([3]; normal renal function group) of the same compound?
A: The Incidence of nausea was 38%.

Q: What about the Incidence of vomiting ([3]; normal renal function group) of the same compound?
A: Its Incidence of vomiting is 38%.

Q: And the “Incidence of nausea, range” value ([3]; renal impairment groups)?
A: The value was 29–38%.

Q: And the “Incidence of vomiting, range” value ([3]; renal impairment groups)?
A: The value was 18–50%.

Q: What about the “Deaths or other serious TEAEs” value ([3]; study period) of the same compound?
A: Its value is “no deaths or other serious TEAEs”.

Q: What about the “Incidence of TEAE” value ([3]; upper moderate renal impairment group, 3 of 7 patients) of the same compound?
A: Its value is 42.9%.

Q: What about the “Antidrug antibody (ADA) results” value [4] of the same compound?
A: Its value is “No positive antidrug antibody results; also recorded: No confirmed positive ADA results”.

Q: What about the “Urine albumin-to-creatinine ratio vs placebo” value ([5]; 32-day treatment with cotadutide 50–300 µg, T2D and stage 3 CKD with micro- and macroalbuminuria) of the same compound?
A: Its value is “reduced urine albumin-to-creatinine ratio”.

Q: What about the “Participants with a serious TEAE deemed related to cotadutide” value ([5]; once-daily cotadutide titrated to 50–300 µg for 32 days, moderate renal impairment and T2D, 1 of 21 participants) of the same compound?
A: Its value is 4.8%.

Q: What about the “PK profile (dose and time dependence)” value [6] of the same compound?
A: The value was “linear and time-independent PK profile”.
